pIC50: −log10 of the molar value. Active and inactive are the calls of the source. No cut-off for these calls is given here.
Columns and labels:
MCF7 [1] = test: Antiproliferative activity against human MCF7 cells after 72 hrs by MTT assay; type: functional, cell-based; conditions: MCF7, 72 h
Summary of the method: (§1)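 MGC-803 and MCF-7 cells grown in DMEM (MCF-7 with 1× NEAA); Bel-7402 and K562 grown in RPMI 1640; all media with 10% FBS. Cells seeded at 3500/well, pre-incubated 24 h, then exposed to compounds in fresh medium (DMSO ≤0.25%) for 72 h at 37 °C. MTT read-out at 570 nm. Quadruplicate wells, repeated three times; means ± SD (n = 3).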

[2] = Antiproliferative activity against human NCI-H460/MX20 cells after 48 hrs by MTT assay; type: functional, cell-based; conditions: NCI-H460/MX20, 48 h
Summary of the method: (§2)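 Colorimetric MTT assay. KB-3-1, NCI-H460 and Bel-7404 cells were seeded at 4000 cells/well; resistant KB/CP4, NCI-H460/MX20 and Bel-7404/CP20 were seeded at 7000 cells/well. Cells were pre-incubated 24 h at 37 °C, 5% CO2, then exposed to a compound concentration series for 48 h with DMSO ≤0.25%. Absorbance read at 570 nm. Quadruplicate wells, three repeats; means ± SD.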

[3] = Antiproliferative activity against human BEL7404/CP20 cells after 48 hrs by MTT assay; type: functional, cell-based; conditions: BEL7404/CP20, 48 h; summary of the method: as §2
[4] = Antiproliferative activity against human KB/CP4 cells after 48 hrs by MTT assay; type: functional, cell-based; conditions: KB/CP4, 48 h; summary of the method: as §2
Bel-7402 [5] = test: Cytotoxicity against human Bel7402 cells at 10 to 50 uM after 24 hrs by LDH assay; type: functional, cell-based
Summary of the method: (§3)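 Membrane integrity assay on MCF-7 and Bel-7402 cells seeded at ~5 × 10^3 per well for 24 h, then given compounds at 10, 20 or 50 μM. Culture medium collected and assayed with CytoTox-ONE LDH reagent for 10 min, followed by stop solution. Fluorescence read at Ex 560/Em 590 nm. Expressed as percentage of unstimulated cells.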

KB 3-1 = test: Antiproliferative activity against human KB-3-1 cells after 48 hrs by MTT assay; type: functional, cell-based; conditions: KB 3-1, 48 h; summary of the method: as §2
Bel-7402 [6] = test: Antiproliferative activity against human Bel7402 cells after 72 hrs by MTT assay; type: functional, cell-based; conditions: Bel-7402, 72 h; summary of the method: as §1
[7] = Selectivity ratio of IC50 for human KB/CP4 cells to IC50 for human KB-3-1 cells
NCI-H460 = test: Antiproliferative activity against human NCI-H460 cells after 48 hrs by MTT assay; type: functional, cell-based; conditions: NCI-H460, 48 h; summary of the method: as §2
K562 = test: Antiproliferative activity against human K562 cells after 72 hrs by MTT assay; type: functional, cell-based; conditions: K562, 72 h; summary of the method: as §1
Bel-7402 [8] = test: Antiproliferative activity against human Bel7402 cells at 1 uM after 72 hrs by MTT assay; type: functional, cell-based
BEL-7404 tumor cell line = test: Antiproliferative activity against human Bel7404 cells after 48 hrs by MTT assay; type: functional, cell-based; conditions: BEL-7404, 48 h; summary of the method: as §2
MGC-803 = test: Antiproliferative activity against human MGC803 cells after 72 hrs by MTT assay; type: functional, cell-based; conditions: MGC-803, 72 h; summary of the method: as §1
MCF7 [9] = test: Cytotoxicity against human MCF7 cells at 10 to 50 uM after 24 hrs by LDH assay; type: functional, cell-based; summary of the method: as §3
Mus musculus [10] = test: Hepatotoxicity in Balb/c nude mouse xenografted with human MCF7 cells assessed as morphological changes in liver at 20 mg/kg/day, iv for 4 weeks by hematoxylin and eosin staining based microscopic method; type: toxicity, organism-based; conditions: in vivo, 672 h
Summary of the method: (§4)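 Male BALB/c nude mice (6 weeks old) carrying subcutaneous MCF-7 xenografts (1 × 10^6 cells). Dosed iv 20 mg/kg daily for 28 days in 10% DMF/2% poloxamer/88% saline; six mice per group. Organs then fixed in 4% paraformaldehyde, paraffin-embedded, cut at 5 μm, stained with Harris hematoxylin and eosin-phloxine, and examined by light microscopy.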

Mus musculus [11] = test: Toxicity in Balb/c nude mouse xenografted with human MCF7 cells assessed as morphological changes in spleen at 20 mg/kg/day, iv for 4 weeks by hematoxylin and eosin staining based microscopic method; type: organism-based; conditions: in vivo, 672 h
Summary of the method: (§5)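 Male BALB/c nude mice aged six weeks received 1 × 10^6 MCF-7 cells subcutaneously in the right flank. After 7 d they were randomized and dosed 20 mg/kg iv once daily in 10% DMF/2% poloxamer/88% saline; saline control. Heart, liver, spleen, lung and kidney were fixed in 4% paraformaldehyde, paraffin-embedded, sectioned at 5 μm, H&E stained and examined microscopically.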

Mus musculus [12] = test: Toxicity in Balb/c nude mouse xenografted with human MCF7 cells assessed as changes in body weight at 20 mg/kg/day, iv for 4 weeks measured once in 2 days during compound dosing; type: organism-based; conditions: in vivo
Summary of the method: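 Mice received 1 × 10^6 tumor cells subcutaneously in the right flank: MCF-7 in male BALB/c nude mice aged six weeks, H22 in male ICR mice aged five weeks. After 7 d they were randomized (six or eight per group). Dosing was 20 mg/kg iv daily in 10% DMF/2% poloxamer/88% saline for 21 or 28 days; saline control. Body weight was recorded every 2 days.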

MCF7 [13] = test: Antitumor activity against human MCF7 cells xenografted in Balb/c nude mouse assessed as tumor growth inhibition at 20 mg/kg/day, iv for 4 weeks relative to control; type: functional; conditions: 672 h, read-out: TGI
Summary of the method: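 Six-week-old male BALB/c nude mice received 1 × 10^6 MCF-7 cells subcutaneously in the right flank. After 7 d of tumor growth, mice were randomized into groups of six. Dosing was 20 mg/kg iv once daily for 28 days in 10% DMF/2% poloxamer/88% saline. Tumor volume (L × W²/2) and body weight were recorded every 2 days. Inhibition = (1 − mean treated/control tumor weight) × 100%.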

Mus musculus [14] = test: Toxicity in Balb/c nude mouse xenografted with human MCF7 cells assessed as morphological changes in lungs at 20 mg/kg/day, iv for 4 weeks by hematoxylin and eosin staining based microscopic method; type: organism-based; conditions: in vivo, 672 h; summary of the method: as §5
Mus musculus [15] = test: Cardiotoxicity in Balb/c nude mouse xenografted with human MCF7 cells assessed as morphological changes in heart at 20 mg/kg/day, iv for 4 weeks by hematoxylin and eosin staining based microscopic method; type: toxicity, organism-based; conditions: in vivo, 672 h; summary of the method: as §4
Mus musculus [16] = test: Nephrotoxicity in Balb/c nude mouse xenografted with human MCF7 cells assessed as morphological changes in kidney at 20 mg/kg/day, iv for 4 weeks by hematoxylin and eosin staining based microscopic method; type: toxicity, organism-based; conditions: in vivo, 672 h; summary of the method: as §5
[17] = Selectivity ratio of IC50 for human L02 cells to IC50 for human Bel7402 cells

Row | SMILES | pIC50 (MCF7 [1]) | pIC50 [2] | pIC50 [3] | pIC50 [4] | Activity (Bel-7402 [5]) | pIC50 (KB 3-1) | pIC50 (Bel-7402 [6]) | Ratio IC50 [7] | pIC50 (NCI-H460) | pIC50 (K562) | Activity (Bel-7402 [8]) | pIC50 (BEL-7404 tumor cell line) | pIC50 (MGC-803) | Activity (MCF7 [9]) | inhibition in vivo at 20 mg/kg/day (MCF7 [13]) [%] | other results
1 | C=C1C(=O)[C@]23[C@H](O)[C@H]1CC[C@H]2[C@]12C=CC(=O)C(C)(C)[C@H]1[C@H](O)[C@]3(O)OC2 | 4.95 | 4.27 | 4.82 | 4.79 | inactive | 4.78 | 5.46 | <1 | 4.72 | 5.55 | Active | 4.79 | 5.25 | inactive | – | –
2 | C=C1C(=O)[C@]23[C@H](OC(C)=O)[C@H]1CC[C@H]2[C@]12C=C[C@H](OC(C)=O)C(C)(C)[C@H]1[C@H](O)[C@]3(O)OC2 | 5.38 | – | – | – | – | – | 5.68 | – | – | 5.73 | Active | – | 5.51 | – | – | –
3 | C=C1C(=O)[C@]23[C@H](O)[C@H]1CC[C@H]2[C@]12C=CCC(C)(C)[C@H]1[C@H](O)[C@]3(O)OC2 | 5.70 | 4.96 | 5.30 | 5.53 | inactive | 5.29 | 5.80 | <1 | 5.57 | 6.66 | Active | 5.41 | 5.91 | inactive | 61.6 | Activity (Mus musculus [10]): Non-Toxic; Activity (Mus musculus [11]): Non-Toxic; Activity (Mus musculus [12]): Non-Toxic; Activity (Mus musculus [14]): Non-Toxic; Activity (Mus musculus [15]): Non-Toxic; Activity (Mus musculus [16]): Non-Toxic
4 | C=C1C(=O)[C@@]23[C@@H]4OC(C)(C)O[C@@]25OC[C@]2([C@@H](OS(C)(=O)=O)CCC(C)(C)[C@H]2[C@@H]5O)[C@@H]3CC[C@@H]14 | – | – | – | – | – | – | – | – | – | – | Active | – | – | – | – | –
5 | O=P1(N(CCCl)CCCl)NCCCO1 (configuration not stated) [CYCLOPHOSPHAMIDE ANHYDROUS] | – | – | – | – | – | – | – | – | – | – | – | – | – | – | 64.6 | –
6 | C=C1C(=O)[C@@]23[C@@H]4OC(C)(C)O[C@@]25OC[C@]2(C=CCC(C)(C)[C@H]2[C@@H]5O)[C@@H]3CC[C@@H]14 | 5.83 | – | – | – | – | – | 5.44 | – | – | 5.10 | Active | – | 5.44 | – | – | –
7 | C=C1C(=O)[C@]23[C@H](O)[C@H]1CC[C@H]2[C@@]12CO[C@]3(O)[C@@H](O)[C@@H]1C(C)(C)CC[C@@H]2O [ORIDONIN] | 4.75 | 4.59 | 4.77 | 4.97 | inactive | 4.88 | 5.27 | – | 4.69 | 5.36 | – | 4.75 | 5.04 | inactive | 58.9 | Ratio IC50 [17]: 6; Activity (Mus musculus [10]): Non-Toxic; Activity (Mus musculus [11]): Non-Toxic; Activity (Mus musculus [12]): Non-Toxic; Activity (Mus musculus [14]): Non-Toxic; Activity (Mus musculus [15]): Non-Toxic; Activity (Mus musculus [16]): Non-Toxic
8 | C=C1C(=O)[C@@]23[C@@H]4OC(C)(C)O[C@@]25OC[C@]2([C@@H]6O[C@@H]6CC(C)(C)[C@H]2[C@@H]5O)[C@@H]3CC[C@@H]14 | 5.80 | – | – | – | – | – | 5.88 | – | – | 5.78 | Active | – | 5.85 | – | – | –
9 | C=C1C(=O)[C@]23[C@H](OC(=O)c4cccc(C)c4)[C@H]1CC[C@H]2[C@]12C=CCC(C)(C)[C@H]1[C@H](O)[C@]3(O)OC2 | 6.74 | 4.85 | 5.47 | 6.00 | – | 5.21 | 6.35 | <1 | 5.61 | 5.90 | – | 5.18 | 5.99 | – | – | Ratio IC50 [17]: 14.58
10 | C=C1C(=O)[C@]23[C@H](O)[C@H]1CC[C@H]2[C@@]12CO[C@@]3(O)[C@@H](O)[C@@H]1C(C)(C)C[C@H](Cl)[C@H]2O | 5.46 | 4.31 | 5.22 | 5.23 | inactive | 5.18 | 5.77 | <1 | 5.06 | 5.64 | – | 5.16 | 5.50 | inactive | – | –
